Drawing on ChEMBL document CHEMBL3272253, “Relationship of molecular structure to in vivo scintigraphic distribution patterns of carbon-11 labeled compounds. 3. (11C)Hydantoins” (J Med Chem, 1976), this text covers Drug uptake, Drug excretion and Ratio for nine molecules.

What all share (conditions): in vivo
Series [1] is described as follows: Drug level in iv dosed dog lung by gamma-scintillation counting analysis. It is filed as ADME, organism-based, Canis lupus familiaris. In short, it runs like this:
(§1)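 Carbon-11-labeled hydantoin, 1–59 mCi of final product, dissolved in 1–1.5% aqueous NaOH and given iv to dogs. Distribution imaged serially for up to 2 hr or more with a scintillation camera fitted with a pinhole collimator (1-cm hyperbolic aperture), with whole-body scintiphotos at about 5 and 30 min. Readout is qualitative to semiquantitative; no coincidence imaging.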

The subject of series [2] is Liver. Put plainly: Drug level in iv dosed dog liver by gamma-scintillation counting analysis. Type of series: ADME, organism-based, Canis lupus familiaris. In short, it runs like this:
as §1

Series [3] has as its system Canis familiaris. Put plainly: Drug level in iv dosed dog by gamma-scintillation counting analysis. Type of series: ADME, organism-based, Canis lupus familiaris. In short, it runs like this:
as §1

Series [4] can be described thus: Drug level in iv dosed dog kidney by gamma-scintillation counting analysis. It is filed as ADME, organism-based, Canis lupus familiaris. In short, it runs like this:
as §1

Series [5] can be described thus: Drug excretion in iv dosed dog urine by gamma-scintillation counting analysis. It is filed as ADME, organism-based, Canis lupus familiaris. In short, it runs like this:
as §1

Series [6] has as its system Brain. Nature of the series: Drug level in iv dosed dog brain after 5 to 30 mins by gamma-scintillation counting analysis. Type of series: ADME, organism-based, Canis lupus familiaris. The gist of the method: as §1
The nature of series [7]: Drug excretion in iv dosed dog bile after 5 to 30 mins by gamma-scintillation counting analysis. It is filed as ADME, organism-based, Canis lupus familiaris. The gist of the method: as §1
A short description of series [8]: Drug level in iv dosed dog vein by gamma-scintillation counting analysis. Type of series: ADME, organism-based, Canis lupus familiaris. In short, it runs like this:
as §1

Series [9] has as its system Brain. Put plainly: Drug level in iv dosed dog brain by gamma-scintillation counting analysis. It is filed as ADME, organism-based, Canis lupus familiaris. The gist of the method: as §1
Series [10] can be described thus: Drug excretion in iv dosed dog bile by gamma-scintillation counting analysis. It is filed as ADME, organism-based, Canis lupus familiaris. In short, it runs like this: as §1
The subject of series [11] is Brain. Put plainly: Drug level in iv dosed dog brain after 40 mins by gamma-scintillation counting analysis. Type of series: ADME, organism-based, Canis lupus familiaris. In short, it runs like this: (§2)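 Dogs received the 11C-labeled hydantoin iv in 1–1.5% aqueous NaOH. Organs and tissues were taken at necropsy 40 min after dosing and placed at fixed geometrical positions in front of a thallium-activated NaI scintillation detector. Detected scintillation events gave quantitative estimates of tissue activity.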

Series [12] in a line: Drug level in iv dosed dog cerebrospinal fluid after 40 mins by gamma-scintillation counting analysis. It is filed as ADME, organism-based, Canis lupus familiaris. The gist of the method:
as §2

Series [13] can be described thus: Drug level in iv dosed dog blood after 40 mins by gamma-scintillation counting analysis. Type of series: ADME, organism-based, Canis lupus familiaris. The gist of the method:
as §2

Series [14] is described as follows: Drug level in iv dosed dog kidney after 40 mins by gamma-scintillation counting analysis. Type of series: ADME, organism-based, Canis lupus familiaris. In short, it runs like this: as §2
Series [15] in a line: Drug level in iv dosed dog heart after 40 mins by gamma-scintillation counting analysis. Type of series: ADME, organism-based, Canis lupus familiaris. In short, it runs like this:
as §2

Series [16] is described as follows: Drug level in iv dosed dog skeletal muscle after 40 mins by gamma-scintillation counting analysis. Type of series: ADME, organism-based, Canis lupus familiaris, Muscle tissue. In short, it runs like this: as §2
Series [17] is described as follows: Drug level in iv dosed dog lung after 40 mins by gamma-scintillation counting analysis. Type of series: ADME, organism-based, Canis lupus familiaris. The gist of the method: as §2
Series [18] is described as follows: Drug level in iv dosed dog stomach after 40 mins by gamma-scintillation counting analysis. Type of series: ADME, organism-based, Canis lupus familiaris. The gist of the method:
as §2

Series [19] can be described thus: Drug level in iv dosed dog pancreas after 40 mins by gamma-scintillation counting analysis. It is filed as ADME, organism-based, Canis lupus familiaris. The gist of the method: as §2
The subject of series [20] is Liver. Nature of the series: Drug level in iv dosed dog liver after 40 mins by gamma-scintillation counting analysis. Type of series: ADME, organism-based, Canis lupus familiaris. The gist of the method:
as §2

Series [21] is described as follows: Drug level in iv dosed dog mesenteric fat after 40 mins by gamma-scintillation counting analysis. Type of series: ADME, organism-based, Canis lupus familiaris. In short, it runs like this: as §2
Series [22] is described as follows: Drug level in iv dosed dog omentum after 40 mins by gamma-scintillation counting analysis. Type of series: ADME, organism-based, Canis lupus familiaris. The gist of the method: as §2
The subject of series [23] is Canis familiaris. Put plainly: Drug level in iv dosed dog after 5 to 30 mins by gamma-scintillation counting analysis. It is filed as ADME, organism-based, Canis lupus familiaris. In short, it runs like this:
as §1

Series [24] is described as follows: Drug excretion in iv dosed dog urine after 1 hr by gamma-scintillation counting analysis. Type of series: ADME, organism-based, Canis lupus familiaris.
In series [25] the test system is Nucleic Acid. Nature of the series: Ratio of drug level in iv dosed dog brain to temporal muscle after 80 mins by gamma-scintillation counting analysis. Type of series: ADME, organism-based, Canis lupus familiaris. The gist of the method:
(§3)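 Dogs were dosed iv with 11C-labeled hydantoin. Tissues and fluids were collected at necropsy 73 or 80 min post-dose and counted at fixed geometry in front of a thallium-activated NaI scintillation detector. Values are cpm/g of tissue divided by cpm/g of temporal muscle.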

The test system of series [26] is Nucleic Acid. Put plainly: Ratio of drug level in iv dosed dog lung to temporal muscle after 80 mins by gamma-scintillation counting analysis. It is filed as ADME, organism-based, Canis lupus familiaris. In short, it runs like this: as §3
Series [27] has as its system Nucleic Acid. Put plainly: Ratio of drug level in iv dosed dog washed heart to temporal muscle after 80 mins by gamma-scintillation counting analysis. Type of series: ADME, organism-based, Canis lupus familiaris. The gist of the method:
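Dogs received the [11C]-labeled hydantoin intravenously. At necropsy 80 min post-injection, the heart was washed and collected with temporal muscle. Each sample was placed at a fixed position before a thallium-activated NaI scintillation detector. The ratio is cpm/g tissue over cpm/g temporal muscle.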

For series [28], the system named is Nucleic Acid. Put plainly: Ratio of drug level in iv dosed dog liver to temporal muscle after 80 mins by gamma-scintillation counting analysis. Type of series: ADME, organism-based, Canis lupus familiaris. In short, it runs like this: as §3
Series [29] has as its system Nucleic Acid. Nature of the series: Ratio of drug level in iv dosed dog bile to temporal muscle after 80 mins by gamma-scintillation counting analysis. Type of series: ADME, organism-based, Canis lupus familiaris. In short, it runs like this:
as §3

Series [30] relates to Nucleic Acid. Put plainly: Ratio of drug level in iv dosed dog spleen to temporal muscle after 80 mins by gamma-scintillation counting analysis. It is filed as ADME, organism-based, Canis lupus familiaris. The gist of the method:
as §3

Series [31] relates to Nucleic Acid. Nature of the series: Ratio of drug level in iv dosed dog stomach to temporal muscle after 80 mins by gamma-scintillation counting analysis. Type of series: ADME, organism-based, Canis lupus familiaris. The gist of the method:
as §3

The subject of series [32] is Nucleic Acid. Nature of the series: Ratio of drug level in iv dosed dog pancreas to temporal muscle after 80 mins by gamma-scintillation counting analysis. It is filed as ADME, organism-based, Canis lupus familiaris. In short, it runs like this: as §3
Series [33] relates to Nucleic Acid. Put plainly: Ratio of drug level in iv dosed dog kidney to temporal muscle after 80 mins by gamma-scintillation counting analysis. It is filed as ADME, organism-based, Canis lupus familiaris. The gist of the method:
as §3

The subject of series [34] is Nucleic Acid. Nature of the series: Ratio of drug level in iv dosed dog blood to temporal muscle after 80 mins by gamma-scintillation counting analysis. It is filed as ADME, organism-based, Canis lupus familiaris. The gist of the method:
as §3

The subject of series [35] is Nucleic Acid. Put plainly: Ratio of drug level in iv dosed dog mesenteric fat to temporal muscle after 80 mins by gamma-scintillation counting analysis. It is filed as ADME, organism-based, Canis lupus familiaris. The gist of the method:
as §3

Molecules are shown by their SMILES.

For the molecule `CSCCC1NC(=O)N[11C]1=O` (stereo unspecified), the Drug uptake result (in [1]; with Liver [2]; in the series on Canis familiaris [3]; in series [4]) was “Active” each time. In series [5], the Drug excretion result is given as “metabolite_detected”.
As for `CCC1(CC)NC(=O)N[11C]1=O`, the Drug uptake result in series [1] is recorded as “Active”; with Liver [2], “Active”; in the series on Canis familiaris [3], “Active”; in series [4] it was “Active”; in the series with Brain [6], “Not Active”. Besides, the values for the Drug excretion result in series [5] and in [7] were “metabolite_detected” and “metabolite_notdetected”, respectively.
Turning to `CCCC1(CCC)NC(=O)N[11C]1=O`, the Drug uptake result is recorded as “Active” in series [1]; “Active” in the series on Liver [2]; “Active” with Canis familiaris [3]; “Active” in series [4]; “Not Active” in the series with Brain [6]. Besides, the Drug excretion result is recorded as “metabolite_detected” in series [5] and “metabolite_notdetected” in series [7].
`CC(C)CC1(CC(C)C)NC(=O)N[11C]1=O`: the Drug uptake entry was “Active” in [1]; “Active” with Liver [2]; “Active” with Canis familiaris [3]; “Active” in [4]; “Not Active” in the series on Brain [6]. For the same molecule, the Drug excretion entry in series [5] is recorded as “metabolite_detected”; in series [7], “metabolite_notdetected”.
For `CC1(CCC(=O)O)NC(=O)N[11C]1=O` (stereo unspecified), the Drug uptake result in series [8] is listed as “Active”; in series [1], “Active”; in the series on Liver [2], “Active”; with Canis familiaris [3] it was “Active”; in [4], “Active”; in the series on Brain [6], “Not Active”. The Drug excretion entry in [5] is “metabolite_detected”; in [7] it was “metabolite_notdetected”.
As to `O=C1N[11C](=O)C(c2ccccc2)(c2ccccc2)N1`, the Drug uptake entry (with Brain [9]; in series [4]; with Brain [11]; in series [12]; in series [13]; in series [14]) was “Active” in each case. Also, the Drug uptake entry (in [15]; in series [16]; in series [17]; in series [18]; in series [19]; in the series on Liver [20]) was “Active” throughout. In addition, the Drug uptake result in series [21] and in series [22] was “Active” in each case. Besides, the Drug excretion result in [5] and in series [10] was “metabolite_detected” each time.
Consider `O=C1N[11C](=O)C(c2ccc(Cl)cc2)(c2ccc(Cl)cc2)N1`, for which the Drug uptake result (in the series on Brain [9]; in [4]) was “Active” throughout. Further, the Drug excretion entry in [5] and in series [10] was “metabolite_detected” each time.
Consider `O=C1N[11C](=O)C(c2ccccc2)N1c1ccccc1` (stereo unspecified), for which the Drug uptake result (with Brain [9]; in series [4]) was “Active” each time. The Drug excretion result in series [5] and in series [10] was “metabolite_detected” each time.
Consider `O=C1NC(c2ccccc2)[11C](=O)N1` (stereo unspecified), for which, in the series with Canis familiaris [23], the Drug uptake entry was “Active”. Moreover, the Drug excretion entry in [24] is “metabolite_detected”. The Ratio in the series with Nucleic Acid [25] stood at 0.73; in the series with Nucleic Acid [26], 1.05; with Nucleic Acid [27] it was 0.71; in the series with Nucleic Acid [28] it was 2.25; in the series with Nucleic Acid [29], 0.83; in the series with Nucleic Acid [30], 0.81. Moreover, the Ratio was determined as 0.76 in the series with Nucleic Acid [31]; 0.63 in the series on Nucleic Acid [32]; 1.91 in the series on Nucleic Acid [33]; 0.93 with Nucleic Acid [34]; 0.25 in the series with Nucleic Acid [35].
